Activity calls are given as the source filed them. The calls are words filed in the database; no cut-off is given here.
Assays:
Type in all cases: functional
OVCAR-4 = assay: Anticancer activity against human OVCAR4 cells after 48 hrs by sulforhodamine B assay
Method in brief: (§1)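 NCI 60-cell-line screen. Cells grown in RPMI 1640 with 5% FBS and 2 mM L-glutamine, plated at 5000–40,000 cells/well, and preincubated 24 h at 37 °C under 5% CO2. Compounds were taken from DMSO stocks and tested at five final concentrations, 10^-4 to 10^-8 M, for 48 h. Cells were TCA-fixed, stained with 0.4% SRB, and read at 515 nm. GI50, TGI and LC50 were derived as log molar values.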

SNB-19 = assay: Anticancer activity against human SNB19 cells after 48 hrs by sulforhodamine B assay
Method in brief: (§2)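 NCI 60-cell-line panel; cells grown in RPMI 1640 with 5% FBS and 2 mM L-glutamine, plated at 5000–40,000 cells/well and preincubated 24 h at 37 °C, 5% CO2. Compounds came from DMSO stocks diluted in medium with gentamicin and were tested at five final concentrations, 10^-4 to 10^-8 M, for 48 h. Cells were fixed with TCA, stained with SRB and read at 515 nm. GI50, TGI and LC50 were derived as log molar values.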

NCI-H460 [1] = assay: Anticancer activity against human NCI-H460 cells after 48 hrs by sulforhodamine B assay; method in brief: as §1
MCF7 [2] = assay: Anticancer activity against human MCF7 cells after 48 hrs by sulforhodamine B assay; method in brief: as §1
BT-549 = assay: Anticancer activity against human BT549 cells after 48 hrs by sulforhodamine B assay; method in brief: as §1
SK-MEL-2 = assay: Anticancer activity against human SK-MEL-2 cells after 48 hrs by sulforhodamine B assay; method in brief: as §1
EKVX = assay: Anticancer activity against human EKVX cells after 48 hrs by sulforhodamine B assay; method in brief: as §1
SF-295 = assay: Anticancer activity against human SF295 cells after 48 hrs by sulforhodamine B assay; method in brief: as §1
SF-268 [3] = assay: Anticancer activity against human SF268 cells after 48 hrs by sulforhodamine B assay; method in brief: as §1
SNB-75 = assay: Anticancer activity against human SNB75 cells after 48 hrs by sulforhodamine B assay; method in brief: as §2
NCI-H226 = assay: Anticancer activity against human NCI-H226 cells after 48 hrs by sulforhodamine B assay; method in brief: as §1
T47D = assay: Anticancer activity against human T47D cells after 48 hrs by sulforhodamine B assay; method in brief: as §2
MDA-MB-435 = assay: Anticancer activity against human MDA-MB-435 cells after 48 hrs by sulforhodamine B assay; method in brief: as §1
OVCAR-5 = assay: Anticancer activity against human OVCAR5 cells after 48 hrs by sulforhodamine B assay; method in brief: as §1
NCI-H23 = assay: Anticancer activity against human NCI-H23 cells after 48 hrs by sulforhodamine B assay
Method in brief: (§3)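 NCI 60-cell-line screen. Cells were grown in RPMI 1640 with 5% FBS and 2 mM L-glutamine, seeded at 5000–40,000 cells/well and preincubated 24 h at 37 °C, 5% CO2. Compounds in DMSO were diluted in medium with gentamicin and tested at five concentrations (10^-4 to 10^-8 M) for 48 h. Cells were then fixed with TCA, stained with SRB and read at 515 nm.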

MOLT-4 = assay: Anticancer activity against human MOLT4 cells after 48 hrs by sulforhodamine B assay; method in brief: as §1
NCI-H322M = assay: Anticancer activity against human NCI-H322M cells after 48 hrs by sulforhodamine B assay; method in brief: as §1
NCI/ADR-RES = assay: Anticancer activity against human NCI/ADR-RES cells after 48 hrs by sulforhodamine B assay; method in brief: as §1
COLO 205 = assay: Anticancer activity against human COLO205 cells after 48 hrs by sulforhodamine B assay; method in brief: as §1
SR = assay: Anticancer activity against human SR cells after 48 hrs by sulforhodamine B assay; method in brief: as §2
UACC-62 = assay: Anticancer activity against human UACC62 cells after 48 hrs by sulforhodamine B assay; method in brief: as §2
DU-145 = assay: Anticancer activity against human DU145 cells after 48 hrs by sulforhodamine B assay; method in brief: as §1
HOP-62 = assay: Anticancer activity against human HOP62 cells after 48 hrs by sulforhodamine B assay; method in brief: as §1
HOP-92 = assay: Anticancer activity against human HOP92 cells after 48 hrs by sulforhodamine B assay; method in brief: as §1
NCI-H522 = assay: Anticancer activity against human NCI-H522 cells after 48 hrs by sulforhodamine B assay; method in brief: as §1
LOX IMVI = assay: Anticancer activity against human LOXIMVI cells after 48 hrs by sulforhodamine B assay; method in brief: as §1
SF-539 = assay: Anticancer activity against human SF539 cells after 48 hrs by sulforhodamine B assay; method in brief: as §1
RXF 393 = assay: Anticancer activity against human RXF393 cells after 48 hrs by sulforhodamine B assay; method in brief: as §1
HT-29 = assay: Anticancer activity against human HT-29 cells after 48 hrs by sulforhodamine B assay; method in brief: as §1
SK-MEL-28 = assay: Anticancer activity against human SK-MEL-28 cells after 48 hrs by sulforhodamine B assay; method in brief: as §1
IGROV-1 = assay: Anticancer activity against human IGROV1 cells after 48 hrs by sulforhodamine B assay; method in brief: as §1
SW-620 = assay: Anticancer activity against human SW620 cells after 48 hrs by sulforhodamine B assay; method in brief: as §2
RPMI8266 = assay: Anticancer activity against human RPMI8266 cells after 48 hrs by sulforhodamine B assay; method in brief: as §1
A498 = assay: Anticancer activity against human A498 cells after 48 hrs by sulforhodamine B assay; method in brief: as §1
UO-31 = assay: Anticancer activity against human UO31 cells after 48 hrs by sulforhodamine B assay; method in brief: as §2
Hs-578T = assay: Anticancer activity against human Hs 578T cells after 48 hrs by sulforhodamine B assay; method in brief: as §1
HCT-116 = assay: Anticancer activity against human HCT116 cells after 48 hrs by sulforhodamine B assay; method in brief: as §1
CCRF-CEM = assay: Anticancer activity against human CCRF-CEM cells after 48 hrs by sulforhodamine B assay; method in brief: as §1
MDA-N = assay: Anticancer activity against human MDA-N cells after 48 hrs by sulforhodamine B assay; method in brief: as §1
HL-60(TB) = assay: Anticancer activity against human HL-60(TB) cells after 48 hrs by sulforhodamine B assay; method in brief: as §3
SN12C = assay: Anticancer activity against human SN12C cells after 48 hrs by sulforhodamine B assay; method in brief: as §2
UACC-257 = assay: Anticancer activity against human UACC257 cells after 48 hrs by sulforhodamine B assay; method in brief: as §2
KM12 = assay: Anticancer activity against human KM12 cells after 48 hrs by sulforhodamine B assay; method in brief: as §1
OVCAR-8 = assay: Anticancer activity against human OVCAR8 cells after 48 hrs by sulforhodamine B assay; method in brief: as §1
MDA-MB-231 = assay: Anticancer activity against human MDA-MB-231 cells after 48 hrs by sulforhodamine B assay; method in brief: as §1
PC-3 = assay: Anticancer activity against human PC3 cells after 48 hrs by sulforhodamine B assay; method in brief: as §1
HCC 2998 = assay: Anticancer activity against human HCC2998 cells after 48 hrs by sulforhodamine B assay; method in brief: as §1
OVCAR-3 = assay: Anticancer activity against human OVCAR-3 cells after 48 hrs by sulforhodamine B assay; method in brief: as §1
TK-10 = assay: Anticancer activity against human TK10 cells after 48 hrs by sulforhodamine B assay; method in brief: as §2
Malme-3M = assay: Anticancer activity against human MALME-3M cells after 48 hrs by sulforhodamine B assay; method in brief: as §1
CAKI-1 = assay: Anticancer activity against human Caki1 cells after 48 hrs by sulforhodamine B assay; method in brief: as §1
ACHN = assay: Anticancer activity against human ACHN cells after 48 hrs by sulforhodamine B assay; method in brief: as §1
786-0 = assay: Anticancer activity against human 786-0 cells after 48 hrs by sulforhodamine B assay; method in brief: as §1
SK-OV-3 = assay: Anticancer activity against human SKOV3 cells after 48 hrs by sulforhodamine B assay; method in brief: as §1
U-251 = assay: Anticancer activity against human U251 cells after 48 hrs by sulforhodamine B assay; method in brief: as §2
HCT-15 = assay: Anticancer activity against human HCT15 cells after 48 hrs by sulforhodamine B assay; method in brief: as §1
K562 = assay: Anticancer activity against human K562 cells after 48 hrs by sulforhodamine B assay; method in brief: as §1
A549 = assay: Anticancer activity against human A549 cells after 48 hrs by sulforhodamine B assay; method in brief: as §1
M14 = assay: Anticancer activity against human M14 cells after 48 hrs by sulforhodamine B assay; method in brief: as §1
SK-MEL-5 = assay: Anticancer activity against human SK-MEL-5 cells after 48 hrs by sulforhodamine B assay; method in brief: as §1
SF-268 [4] = assay: Anticancer activity against human SF268 cells assessed as cell growth at 100 uM after 48 hrs by Alamar blue assay relative to control; conditions: SF-268, 48 h, read-out: Activity
Method in brief: (§4)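 NCI one-dose pre-test on MCF7, NCI-H460 and SF-268. Cells were inoculated and preincubated, then exposed to a single 10^-4 M concentration for 48 h. End-point was alamar blue. Results are percent growth versus untreated control cells, with negative values indicating cell kill.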

MCF7 [5] = assay: Anticancer activity against human MCF7 cells assessed as cell growth at 100 uM after 48 hrs by Alamar blue assay relative to control; conditions: MCF7, 48 h, read-out: Activity; method in brief: as §4
NCI-H460 [6] = assay: Anticancer activity against human NCI-H460 cells assessed as cell growth at 100 uM after 48 hrs by Alamar blue assay relative to control; conditions: NCI-H460, 48 h, read-out: Activity; method in brief: as §4

## FC(F)(F)C(=Cc1nc2ccccc2s1)C(F)(F)F
OVCAR-4
  logGI50: inactive
SNB-19
  logGI50: inactive
NCI-H460 [1]
  logGI50: inactive
MCF7 [2]
  logGI50: inactive
BT-549
  logGI50: inactive
SK-MEL-2
  logGI50: inactive
EKVX
  logGI50: inactive
SF-295
  logGI50: inactive
SF-268 [3]
  logGI50: inactive
SNB-75
  logGI50: inactive
NCI-H226
  logGI50: inactive
T47D
  logGI50: inactive
MDA-MB-435
  logGI50: inactive
OVCAR-5
  logGI50: inactive
NCI-H23
  logGI50: inactive
MOLT-4
  logGI50: inactive
NCI-H322M
  logGI50: inactive
NCI/ADR-RES
  logGI50: inactive
COLO 205
  logGI50: inactive
SR
  logGI50: inactive
UACC-62
  logGI50: inactive
DU-145
  logGI50: inactive
HOP-62
  logGI50: inactive
HOP-92
  logGI50: inactive
NCI-H522
  logGI50: inactive
LOX IMVI
  logGI50: inactive
SF-539
  logGI50: inactive
RXF 393
  logGI50: inactive
HT-29
  logGI50: inactive
SK-MEL-28
  logGI50: inactive
IGROV-1
  logGI50: inactive
SW-620
  logGI50: inactive
RPMI8266
  logGI50: inactive
A498
  logGI50: inactive
UO-31
  logGI50: inactive
Hs-578T
  logGI50: inactive
HCT-116
  logGI50: inactive
CCRF-CEM
  logGI50: inactive
MDA-N
  logGI50: inactive
HL-60(TB)
  logGI50: inactive
SN12C
  logGI50: inactive
UACC-257
  logGI50: inactive
KM12
  logGI50: inactive
OVCAR-8
  logGI50: inactive
MDA-MB-231
  logGI50: inactive
PC-3
  logGI50: inactive
HCC 2998
  logGI50: inactive
OVCAR-3
  logGI50: inactive
TK-10
  logGI50: inactive
Malme-3M
  logGI50: inactive
CAKI-1
  logGI50: inactive
ACHN
  logGI50: inactive
786-0
  logGI50: inactive
SK-OV-3
  logGI50: inactive
U-251
  logGI50: inactive
HCT-15
  logGI50: inactive
K562
  logGI50: inactive
A549
  logGI50: inactive
M14
  logGI50: inactive
SK-MEL-5
  logGI50: inactive

## CC(NC(=O)Nc1nccs1)(C(F)(F)F)C(F)(F)F
SF-268 [4]
  growth at 100 µM: 74%
MCF7 [5]
  growth at 100 µM: 59%
NCI-H460 [6]
  growth at 100 µM: 49%
